This is an account of results in ChEMBL document CHEMBL1135503, “Lepadins D-F: antiplasmodial and antitrypanosomal decahydroquinoline derivatives from the tropical marine tunicate Didemnum sp” (J Med Chem, 2002).

Experiment [1] concerns Plasmodium falciparum. Description: Antiplasmodial activity against Plasmodium falciparum NF54. The class given is functional, organism-based. Summed up:
(§1)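 P. falciparum (NF54 chloroquine-sensitive, K1 chloroquine-resistant) cultured in vitro in human A+ erythrocytes with Albumax. Readout is inhibition of parasite-specific [3H]hypoxanthine incorporation. IC50 in µg/mL taken from logarithmic dose–response curves.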

In experiment [2] the test system is Plasmodium falciparum. Description: Antiplasmodial activity against Plasmodium falciparum K1. It is filed as functional, organism-based. An outline of the steps:
as §1

Experiment [3] concerns Trypanosoma cruzi. Description: 50% antitrypanosomal activity against Trypanosoma cruzi. It is filed as functional, organism-based. An outline of the steps: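 Tulahuen strain of T. cruzi expressing E. coli β-galactosidase, grown as intracellular amastigotes in mammalian fibroblasts with drug for 5 days. Viability read colorimetrically from β-galactosidase turnover of chlorophenol red β-D-galactopyranoside, quantified on an ELISA reader. IC50 in µg/mL.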

Experiment [4] deals with L6. The experiment in a line: Cytotoxic effect in rat skeletal muscle myoblast L6 cells. It is filed as functional, cell-based. Summed up: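 Rat L6 skeletal muscle myoblast cells. IC50 in µg/mL.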
The subject of experiment [5] is Trypanosoma brucei rhodesiense. The experiment in a line: 50% antitrypanosomal activity against Trypanosoma rhodesiense. The class given is functional, organism-based. Summed up: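 T. brucei rhodesiense grown axenically in culture medium supplemented with horse serum. IC50 in µg/mL.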
The test system of experiment [6] is Aspergillus pseudoglaucus. The experiment in a line: Zone of inhibition from the edge of a circular filter disk impregnated with test substance, against Eurotium repens (antifungal activity); NA means inactive. The class given is functional, organism-based. An outline of the steps:
(§2)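 Agar diffusion assay. Filter disks loaded with 0.02 mg sample each. Zone of inhibition measured in mm from the disk edge against the fungi Eurotium repens or Ustilago violacea (Microbotryum violaceum).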

The test system of experiment [7] is Microbotryum violaceum. Description: Zone of inhibition from the edge of a circular filter disk impregnated with test substance, against Ustilago violacea (antifungal activity); NA means inactive. The class given is functional, organism-based. An outline of the steps:
as §2

The target in experiment [8] is Tyrosine-protein kinase Lck (Homo sapiens) (UniProt P06239). Description: Inhibition of p56 Lck tyrosine kinase at 200 ug/mL (inactive).
Sequence of Tyrosine-protein kinase Lck (Homo sapiens) (P06239 2-509 limits assumed): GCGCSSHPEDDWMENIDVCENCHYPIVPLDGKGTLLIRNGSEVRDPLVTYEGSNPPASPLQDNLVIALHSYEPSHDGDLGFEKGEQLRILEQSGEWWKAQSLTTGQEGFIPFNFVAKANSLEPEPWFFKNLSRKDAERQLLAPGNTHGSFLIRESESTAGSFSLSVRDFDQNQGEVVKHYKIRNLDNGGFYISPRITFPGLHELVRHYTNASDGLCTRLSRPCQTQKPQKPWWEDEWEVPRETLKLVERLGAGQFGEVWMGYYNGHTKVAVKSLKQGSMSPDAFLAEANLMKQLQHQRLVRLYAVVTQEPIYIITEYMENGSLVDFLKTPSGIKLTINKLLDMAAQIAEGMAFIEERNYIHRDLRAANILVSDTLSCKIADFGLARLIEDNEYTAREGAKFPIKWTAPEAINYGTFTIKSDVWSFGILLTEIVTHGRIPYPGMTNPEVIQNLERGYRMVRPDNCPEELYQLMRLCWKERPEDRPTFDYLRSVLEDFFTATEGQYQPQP
The mark [9] stands for this setting: Plasmodium falciparum, read-out: IC50.
Setting [10] is: Trypanosoma cruzi, read-out: IC50.
Setting [11] is: Trypanosoma brucei, read-out: IC50.

Values after ≈ are worked out from the molar mass of the structure shown. Active and inactive are the calls of the source. The rule behind the calls is not given here.

As for `CCCC(O)CCCC[C@@H]1CCC[C@@H]2N[C@H](C)[C@@H](O)C[C@H]12` (stereo in doubt; 1) [listing 1 of 2 here], the IC50 (commonly the concentration at which inhibition is half-maximal) in experiment [1] (setting [9]) was 10 µg/mL (≈ 33.6 µM); in experiment [2] (setting [9]), 6.1 µg/mL (≈ 20.5 µM); in experiment [3] (setting [10]) it was 37.2 µg/mL (≈ 125 µM); in experiment [4] it was over 30 µg/mL; in experiment [5], 5.6 µg/mL (≈ 18.8 µM).
As for `CCCC(O)CCCC[C@@H]1CCC[C@@H]2N[C@H](C)[C@@H](O)C[C@H]12` (stereo in doubt; 2) [listing 1 of 2 here], the IC50 in experiment [1] is 10 µg/mL (≈ 33.6 µM); in experiment [2], 4 µg/mL (≈ 13.4 µM); in experiment [3], 37.3 µg/mL (≈ 125 µM); in experiment [4] it was over 30 µg/mL; in experiment [5], 1.97 µg/mL (≈ 6.62 µM).
On to `CCCC(O)CCCC[C@@H]1CCC[C@@H]2N[C@H](C)[C@@H](O)C[C@H]12` (stereo in doubt; 2) [listing 2 of 2 here], for which the NA entry in experiment [6], in experiment [7] and in experiment [8] was “inactive” in each case.
In the case of `CCCCC/C=C/C(=O)O[C@H]1C[C@@H]2[C@H](CCCCC(O)CCC)CCC[C@@H]2N[C@@H]1C` (stereo partly specified) [LEPADIN E], the IC50 in experiment [1] (setting [9]) turned out to be 0.9 µg/mL (≈ 2.13 µM); in experiment [2] (setting [9]) it was 0.4 µg/mL (≈ 0.949 µM); in experiment [3] (setting [10]), 2.2 µg/mL (≈ 5.22 µM); in experiment [4], 16.2 µg/mL (≈ 38.4 µM); in experiment [5] (setting [11]), 0.38 µg/mL (≈ 0.901 µM).
For `C[C@@H]1CC[C@H]2[C@@H](C)C(=O)O[C@@H]3O[C@@]4(C)CC[C@@H]1[C@]32OO4` [ARTEMISININ], the figures for the IC50 in experiment [1] (setting [9]) and in experiment [2] (setting [9]) were 0.003 µg/mL (≈ 0.0106 µM) and 0.001 µg/mL (≈ 0.00354 µM), respectively.
`CCCC(O)CCCC[C@@H]1CCC[C@@H]2N[C@H](C)[C@@H](O)C[C@H]12` (stereo in doubt; 1) [listing 2 of 2 here]: the NA result in experiment [8] was “inactive”.
Take `CCCCC/C=C/C(=O)O[C@H]1C[C@@H]2[C@H](CCCCC(O)CCC)CCC[C@@H]2N[C@H]1C` (stereo partly specified) [LEPADIN F]: the half-inhibitory concentration (IC50) is 0.3 µg/mL (≈ 0.711 µM) in experiment [1] (setting [9]); 0.2 µg/mL (≈ 0.474 µM) in experiment [2] (setting [9]); 2.6 µg/mL (≈ 6.17 µM) in experiment [3] (setting [10]); 18.3 µg/mL (≈ 43.4 µM) in experiment [4]; 0.23 µg/mL (≈ 0.545 µM) in experiment [5] (setting [11]).
On to `Nc1nc(N)nc(Nc2ccc([As]3SCC(CO)S3)cc2)n1` (stereo unspecified) [MELARSOPROL], for which the IC50 in experiment [3] (setting [10]) came out at 0.6 µg/mL; in experiment [5] (setting [11]), 0.0026 µg/mL.
Consider `CCCCC/C=C/C(=O)O[C@H]1C[C@@H]2[C@H](CCCCC(O)CCC)CCC[C@@H]2N(C(=O)c2ccc(Br)cc2)[C@@H]1C` (stereo partly specified), for which the values for the IC50 in experiment [1] (setting [9]), in experiment [2] (setting [9]) and in experiment [5] (setting [11]) were 0.4 µg/mL (≈ 0.662 µM), 0.5 µg/mL (≈ 0.827 µM) and 36.9 µg/mL (≈ 60.9 µM), respectively.
